Where a SMILES comes first, the peptide text is derived from it. Bridges are numbered along the chain shown (N, C = ends).
Legend:
Melanocortin receptor 3 = Melanocortin receptor 3 (Mus musculus, UniProt P33033); experiment: Effective concentration for mouse Melanocortin-3 receptor
How it was run: (§1)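 HEK-293 cells stably expressing the mouse receptor (G418 selection), transiently transfected with a CRE/β-galactosidase reporter. Forskolin (10^-4 M) served as the control. After lysis, ONPG was added at 37° and OD405 was read. Signals were normalized to protein content and forskolin; EC50 came from a nonlinear least-squares fit, duplicate or more independent experiments in quadruplicate.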

Mus musculus = organism: Mus musculus; experiment: Relative effective concentration for Melanocortin-3 and Melanocortin-4 receptors
Melanocortin receptor 5 = Melanocortin receptor 5 (Mus musculus, UniProt P41149); experiment: Effective concentration for mouse Melanocortin-5 receptor
Sequence of Melanocortin receptor 5 (P41149 whole entry): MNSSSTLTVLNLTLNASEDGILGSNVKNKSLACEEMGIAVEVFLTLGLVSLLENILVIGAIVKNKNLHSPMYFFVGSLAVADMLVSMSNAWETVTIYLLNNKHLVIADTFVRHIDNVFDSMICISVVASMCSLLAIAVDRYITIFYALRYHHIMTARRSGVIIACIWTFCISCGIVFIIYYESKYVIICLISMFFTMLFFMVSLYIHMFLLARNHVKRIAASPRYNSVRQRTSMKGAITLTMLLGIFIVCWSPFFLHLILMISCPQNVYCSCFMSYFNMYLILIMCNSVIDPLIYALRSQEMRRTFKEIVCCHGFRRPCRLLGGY

Melanocortin receptor 4 = Melanocortin receptor 4 (Mus musculus, UniProt P56450); experiment: Effective concentration for mouse Melanocortin-4 receptor; how it was run: as §1
Sequence of Melanocortin receptor 4 (P56450 whole entry): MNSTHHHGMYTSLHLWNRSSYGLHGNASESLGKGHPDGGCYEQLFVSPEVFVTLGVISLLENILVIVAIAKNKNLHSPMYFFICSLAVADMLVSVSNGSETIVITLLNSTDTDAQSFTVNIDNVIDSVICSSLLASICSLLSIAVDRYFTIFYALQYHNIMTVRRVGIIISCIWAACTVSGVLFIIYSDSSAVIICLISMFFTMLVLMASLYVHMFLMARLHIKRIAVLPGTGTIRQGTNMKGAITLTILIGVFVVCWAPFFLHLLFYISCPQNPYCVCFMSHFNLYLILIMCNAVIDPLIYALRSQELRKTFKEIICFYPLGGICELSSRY

[1] = biological target: Melanocyte-stimulating hormone receptor (Mus musculus, UniProt Q01727); experiment: Effective concentration for mouse Melanocortin-1 receptor
Sequence of Melanocyte-stimulating hormone receptor (Q01727 whole entry): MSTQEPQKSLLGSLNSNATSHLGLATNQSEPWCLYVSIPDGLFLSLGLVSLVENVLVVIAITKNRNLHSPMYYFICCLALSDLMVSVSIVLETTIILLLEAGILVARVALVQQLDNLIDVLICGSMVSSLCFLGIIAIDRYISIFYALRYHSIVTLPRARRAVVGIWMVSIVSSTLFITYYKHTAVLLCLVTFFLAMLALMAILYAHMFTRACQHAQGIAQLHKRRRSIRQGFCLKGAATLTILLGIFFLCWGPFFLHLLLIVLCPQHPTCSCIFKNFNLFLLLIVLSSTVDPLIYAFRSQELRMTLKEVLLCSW

Sequence of Melanocortin receptor 3 (P33033 whole entry): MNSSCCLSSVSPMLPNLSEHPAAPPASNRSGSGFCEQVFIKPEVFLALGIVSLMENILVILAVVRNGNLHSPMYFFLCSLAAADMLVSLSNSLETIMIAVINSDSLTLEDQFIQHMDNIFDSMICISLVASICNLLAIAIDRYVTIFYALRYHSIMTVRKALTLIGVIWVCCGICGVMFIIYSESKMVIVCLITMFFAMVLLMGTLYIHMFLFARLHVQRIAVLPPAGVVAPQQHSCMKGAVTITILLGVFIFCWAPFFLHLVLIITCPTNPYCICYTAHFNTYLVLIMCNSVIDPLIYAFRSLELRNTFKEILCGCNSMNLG

| SMILES | EC50 (Melanocortin receptor 3) | Selectivity ratio (Mus musculus) | EC50 (Melanocortin receptor 5) | EC50 (Melanocortin receptor 4) | EC50 [1] |
| --- | --- | --- | --- | --- | --- |
| C[C@@H]1NC(=O)[C@H](CC(N)=O)NC(=O)[C@@H](Cc2ccc3ccccc3c2)NC(=O)[C@H](CCCN=C(N)N)NC(=O)[C@@H](Cc2ccccc2)NC(=O)[C@H](Cc2c[nH]cn2)NC(=O)[C@@H](NC(=O)[C@@H](N)Cc2ccc(O)cc2)CC(=O)N([C@@H](Cc2ccc(O)cc2)C(N)=O)[C@@](C)(C(=O)O)NC(=O)[C@H](Cc2ccccc2)NC1=O | 6.5 nM | 10 |  |  |  |
| C[C@@H]1NC(=O)[C@H](CC(N)=O)NC(=O)[C@H](Cc2c[nH]c3ccccc23)NC(=O)[C@H](CCCN=C(N)N)NC(=O)[C@@H]2CCCN2C(=O)[C@H](Cc2c[nH]cn2)NC(=O)[C@@H](NC(=O)[C@@H](N)Cc2ccc(O)cc2)CC(=O)N([C@@H](Cc2ccc(O)cc2)C(N)=O)[C@@](C)(C(=O)O)NC(=O)[C@H](Cc2ccccc2)NC1=O | 13200 nM |  |  |  |  |
| C[C@@H]1NC(=O)[C@H](CC(N)=O)NC(=O)[C@H](Cc2c[nH]c3ccccc23)NC(=O)[C@H](CCCN=C(N)N)NC(=O)[C@@H](Cc2ccccc2)NC(=O)[C@H](Cc2c[nH]cn2)NC(=O)[C@@H](NC(=O)[C@@H](N)Cc2ccc(O)cc2)CC(=O)N([C@@H](Cc2ccc(O)cc2)C(N)=O)[C@@](C)(C(=O)O)NC(=O)[C@@H](Cc2ccccc2)NC1=O | 14 nM | 21 |  |  |  |
| C[C@@H]1NC(=O)[C@H](CC(N)=O)NC(=O)[C@H](Cc2c[nH]c3ccccc23)NC(=O)[C@H](CCCCN)NC(=O)[C@@H](Cc2ccccc2)NC(=O)[C@H](Cc2c[nH]cn2)NC(=O)[C@@H](NC(=O)[C@@H](N)Cc2ccc(O)cc2)CC(=O)N([C@@H](Cc2ccc(O)cc2)C(N)=O)[C@@](C)(C(=O)O)NC(=O)[C@H](Cc2ccccc2)NC1=O | 30800 nM |  |  |  |  |
| C[C@@H]1NC(=O)[C@H](CC(N)=O)NC(=O)[C@H](Cc2ccc3ccccc3c2)NC(=O)[C@H](CCCN=C(N)N)NC(=O)[C@@H](Cc2ccccc2)NC(=O)[C@H](Cc2c[nH]cn2)NC(=O)[C@@H](NC(=O)[C@@H](N)Cc2ccc(O)cc2)CC(=O)N([C@@H](Cc2ccc(O)cc2)C(N)=O)[C@@](C)(C(=O)O)NC(=O)[C@H](Cc2ccccc2)NC1=O | 5.56 nM | 21 |  |  |  |
| C[C@@H]1NC(=O)[C@H](CC(N)=O)NC(=O)[C@H](Cc2c[nH]c3ccccc23)NC(=O)[C@@H]2CCCN2C(=O)[C@@H](Cc2ccccc2)NC(=O)[C@H](Cc2c[nH]cn2)NC(=O)[C@@H](NC(=O)[C@@H](N)Cc2ccc(O)cc2)CC(=O)N([C@@H](Cc2ccc(O)cc2)C(N)=O)[C@@](C)(C(=O)O)NC(=O)[C@H](Cc2ccccc2)NC1=O | 17300 nM |  |  |  |  |
| C[C@@H]1NC(=O)[C@H](CC(N)=O)NC(=O)[C@@H]2CCCN2C(=O)[C@H](CCCN=C(N)N)NC(=O)[C@@H](Cc2ccccc2)NC(=O)[C@H](Cc2c[nH]cn2)NC(=O)[C@@H](NC(=O)[C@@H](N)Cc2ccc(O)cc2)CC(=O)N([C@@H](Cc2ccc(O)cc2)C(N)=O)[C@@](C)(C(=O)O)NC(=O)[C@H](Cc2ccccc2)NC1=O | 39200 nM |  |  |  |  |
| C[C@@H]1NC(=O)[C@H](CC(N)=O)NC(=O)[C@H](C)NC(=O)[C@H](CCCN=C(N)N)NC(=O)[C@@H](Cc2ccccc2)NC(=O)[C@H](Cc2c[nH]cn2)NC(=O)[C@@H](NC(=O)[C@@H](N)Cc2ccc(O)cc2)CC(=O)N([C@@H](Cc2ccc(O)cc2)C(N)=O)[C@@](C)(C(=O)O)NC(=O)[C@H](Cc2ccccc2)NC1=O | 13500 nM | 19 |  |  |  |
| C[C@@H]1NC(=O)[C@H](CC(N)=O)NC(=O)[C@H](Cc2c[nH]c3ccccc23)NC(=O)[C@H](CCCN=C(N)N)NC(=O)[C@@H](Cc2ccc(-c3ccccc3)cc2)NC(=O)[C@H](Cc2c[nH]cn2)NC(=O)[C@@H](NC(=O)[C@@H](N)Cc2ccc(O)cc2)CC(=O)N([C@@H](Cc2ccc(O)cc2)C(N)=O)[C@@](C)(C(=O)O)NC(=O)[C@H](Cc2ccccc2)NC1=O | 33 nM | 58 |  |  |  |
| C[C@@H]1NC(=O)[C@H](CC(N)=O)NC(=O)[C@@H]2Cc3ccccc3CN2C(=O)[C@H](CCCN=C(N)N)NC(=O)[C@@H](Cc2ccccc2)NC(=O)[C@H](Cc2c[nH]cn2)NC(=O)[C@@H](NC(=O)[C@@H](N)Cc2ccc(O)cc2)CC(=O)N([C@@H](Cc2ccc(O)cc2)C(N)=O)[C@@](C)(C(=O)O)NC(=O)[C@H](Cc2ccccc2)NC1=O | 3400 nM | 13 |  |  |  |
| C[C@@H]1NC(=O)[C@H](CC(N)=O)NC(=O)[C@H](Cc2ccc(-c3ccccc3)cc2)NC(=O)[C@H](CCCN=C(N)N)NC(=O)[C@@H](Cc2ccccc2)NC(=O)[C@H](Cc2c[nH]cn2)NC(=O)[C@@H](NC(=O)[C@@H](N)Cc2ccc(O)cc2)CC(=O)N([C@@H](Cc2ccc(O)cc2)C(N)=O)[C@@](C)(C(=O)O)NC(=O)[C@H](Cc2ccccc2)NC1=O | 450 nM | 11 |  |  |  |
| C[C@@H]1NC(=O)[C@H](CC(N)=O)NC(=O)[C@H](Cc2c[nH]c3ccccc23)NC(=O)[C@H](CCCN=C(N)N)NC(=O)[C@@H](Cc2ccccc2)NC(=O)[C@H](C)NC(=O)[C@@H](NC(=O)[C@@H](N)Cc2ccc(O)cc2)CC(=O)N([C@@H](Cc2ccc(O)cc2)C(N)=O)[C@@](C)(C(=O)O)NC(=O)[C@H](Cc2ccccc2)NC1=O | 29 nM | 80 |  |  |  |
| C[C@@H]1NC(=O)[C@H](CC(N)=O)NC(=O)[C@H](Cc2c[nH]c3ccccc23)NC(=O)[C@H](CCCN=C(N)N)NC(=O)[C@@H](Cc2cccc3ccccc23)NC(=O)[C@H](Cc2c[nH]cn2)NC(=O)[C@@H](NC(=O)[C@@H](N)Cc2ccc(O)cc2)CC(=O)N([C@@H](Cc2ccc(O)cc2)C(N)=O)[C@@](C)(C(=O)O)NC(=O)[C@H](Cc2ccccc2)NC1=O | 320 nM | 560 |  |  |  |
| C[C@@H]1NC(=O)[C@H](CC(N)=O)NC(=O)[C@H](Cc2c[nH]c3ccccc23)NC(=O)[C@H](CCCN=C(N)N)NC(=O)[C@@H](Cc2ccccc2)NC(=O)C2(CCc3ccccc3C2)NC(=O)[C@@H](NC(=O)[C@@H](N)Cc2ccc(O)cc2)CC(=O)NC[C@@H](C(=O)N[C@@H](Cc2ccc(O)cc2)C(N)=O)NC(=O)[C@H](Cc2ccccc2)NC1=O (mixture of isomers) |  |  | 440 nM | 115 nM | 690 nM |
| C[C@@H]1NC(=O)[C@H](CC(N)=O)NC(=O)[C@H](Cc2c[nH]c3ccccc23)NC(=O)[C@H](C)NC(=O)[C@@H](Cc2ccccc2)NC(=O)[C@H](Cc2c[nH]cn2)NC(=O)[C@@H](NC(=O)[C@@H](N)Cc2ccc(O)cc2)CC(=O)N([C@@H](Cc2ccc(O)cc2)C(N)=O)[C@@](C)(C(=O)O)NC(=O)[C@H](Cc2ccccc2)NC1=O | 23800 nM | 730 |  |  |  |
| C[C@@H]1NC(=O)[C@H](CC(N)=O)NC(=O)[C@H](Cc2ccccc2)NC(=O)[C@H](Cc2ccccc2)NC(=O)[C@H](CCCNC(=N)N)NC(=O)[C@@H](NC(=O)[C@@H](N)Cc2ccc(O)cc2)CSSC[C@@H](C(=O)N[C@@H](Cc2ccc(O)cc2)C(N)=O)NC(=O)[C@H](Cc2ccccc2)NC1=O (H-YCRFFNAFCY-NH2; disulfide 2-9) | > 100000 nM |  | > 100000 nM |  |  |
| C[C@@H]1NC(=O)[C@H](CC(N)=O)NC(=O)[C@H](Cc2c[nH]c3ccccc23)NC(=O)[C@H](CCCN=C(N)N)NC(=O)[C@@H](Cc2ccccc2)NC(=O)[C@H](Cc2c[nH]cn2)NC(=O)[C@@H](NC(=O)[C@@H](N)Cc2ccc(O)cc2)CC(=O)N([C@@H](Cc2ccc(O)cc2)C(N)=O)[C@@](C)(C(=O)O)NC(=O)[C@H](Cc2ccccc2)NC1=O | 0.97 nM |  |  |  |  |

Source: ChEMBL document CHEMBL1143614, “Structure-activity relationships of the unique and potent agouti-related protein (AGRP)-melanocortin chimeric Tyr-c[beta-Asp-His-DPhe-Arg-Trp-Asn-Ala-Phe-Dpr]-Tyr-NH2 peptide template” (J Med Chem, 2005)
